Structures are written as SMILES. The source made the active and inactive calls. The calls are words filed in the database; no cut-off is given here.

This is an account of results in ChEMBL document CHEMBL1148017, “Radioiodination of new EGFR inhibitors as potential SPECT agents for molecular imaging of breast cancer” (Bioorg Med Chem, 2007).

The test system of one data set is A-431. Briefly: Growth inhibition of human A431 cells by MTT assay. It is filed as functional, cell-based. The procedure, abridged: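 A431 cells kept in high-glucose D-MEM with 10% foetal calf serum, 37 °C, 5% CO2. Plated at 3×10^3 cells/well and grown 24 h, then exposed to 1–50 µM compound (4 replicates) for 24, 48 and 72 h. MTT 1 mg/mL in phenol-red-free RPMI for 4 h, isopropanol solubilisation, A540 against 620 nm reference. % of untreated control plotted semi-log against concentration; IC50 read from the curve.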
A general note: Tetrazolium assays rely on reduction of a dye to a coloured formazan, in cell work by metabolically active cells.

The target of data set [1] is Epidermal growth factor receptor (Homo sapiens) (UniProt P00533). Briefly: Inhibition of EGFR autophosphorylation in human A431 cells at 1 uM. It is filed as cell-based. The following applies: A-431. In short, it runs like this:
(§1)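 A431 cells grown to about 70% confluence, serum-starved 24 h, then given compound (0.1–5 µM) for 2 h and stimulated with EGF 20 ng/mL for 5 min. Lysates loaded at equal total protein (BCA), run on 8% SDS-PAGE and blotted to PVDF. Probed with anti-phosphotyrosine PY20 and an HRP anti-mouse secondary, detected by ECL. Bands quantified against controls with and without EGF, no drug.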

Data set [2] shares this target. Briefly: Inhibition of EGFR autophosphorylation in human A431 cells at 0.1 uM. The following applies: A-431. It is filed as cell-based. In short, it runs like this: as §1
Data set [3] can be described thus: Partition coefficient, log P at pH 7.4. It is filed as physicochemical. As to conditions: octanol/water. In short, it runs like this: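 Shake-flask method with back-extraction. Radiotracer placed in mutually saturated octanol and PBS pH 7.4, vortexed and centrifuged (3000 rpm, 10 min, rt). Both phases gamma-counted. 0.5 mL of octanol re-extracted against an equal volume of PBS and counting repeated. log P is taken from the octanol/buffer count ratio.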

The test system of the next data set is Serum. Briefly: Protein binding in human serum. It is filed as ADME, cell-free. The procedure, abridged: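 Radioiodinated tracer (≈370 kBq) incubated in 1 mL fresh human serum at 37 °C. Duplicate 100 µL samples taken at 15 min, 1, 2, 4 and 21 h. Proteins precipitated with 200 µL ethanol, cooled to 4 °C and centrifuged. Pellet washed with ethanol and gamma-counted. Pellet activity is expressed as % of total activity.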

Data set [4] deals with Liver. Briefly: Biodistribution in CD1 mouse liver at 175 to 200 kBq, iv after 1 hr. It is filed as ADME, organism-based. The following applies: in vivo. In short, it runs like this: (§2)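 Female CD-1 mice (20-25 g, groups of 5) given the radioiodinated compound via tail vein, 175-200 kBq in saline (100 µL) with 0.1% Tween 20. Injected dose taken as syringe activity before minus after. Killed at 1 and 4 h; organs removed, weighed and gamma-counted. Values are % ID per total organ, mean ± SD.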

In data set [5] the test system is Liver. Put plainly: Biodistribution in CD1 mouse liver at 175 to 200 kBq, iv after 4 hrs. The following applies: in vivo. It is filed as ADME, organism-based. The procedure, abridged: as §2
Data set [6] deals with Stomach. Briefly: Biodistribution in CD1 mouse stomach at 175 to 200 kBq, iv after 1 hr. It is filed as ADME, organism-based. The following applies: in vivo. In short, it runs like this: as §2
Data set [7] has as its system Stomach. Briefly: Biodistribution in CD1 mouse stomach at 175 to 200 kBq, iv after 4 hrs. It is filed as ADME, organism-based. The following applies: in vivo. The procedure, abridged: as §2
Data set [8] relates to Thyroid gland. Briefly: Biodistribution in CD1 mouse thyroid at 175 to 200 kBq, iv after 1 hr. It is filed as ADME, organism-based. The following applies: in vivo. The procedure, abridged:
as §2

The subject of data set [9] is Thyroid gland. Briefly: Biodistribution in CD1 mouse thyroid at 175 to 200 kBq, iv after 4 hrs. It is filed as ADME, organism-based. As to conditions: in vivo. In short, it runs like this: as §2

Sequence of Epidermal growth factor receptor (Homo sapiens) (P00533 whole entry): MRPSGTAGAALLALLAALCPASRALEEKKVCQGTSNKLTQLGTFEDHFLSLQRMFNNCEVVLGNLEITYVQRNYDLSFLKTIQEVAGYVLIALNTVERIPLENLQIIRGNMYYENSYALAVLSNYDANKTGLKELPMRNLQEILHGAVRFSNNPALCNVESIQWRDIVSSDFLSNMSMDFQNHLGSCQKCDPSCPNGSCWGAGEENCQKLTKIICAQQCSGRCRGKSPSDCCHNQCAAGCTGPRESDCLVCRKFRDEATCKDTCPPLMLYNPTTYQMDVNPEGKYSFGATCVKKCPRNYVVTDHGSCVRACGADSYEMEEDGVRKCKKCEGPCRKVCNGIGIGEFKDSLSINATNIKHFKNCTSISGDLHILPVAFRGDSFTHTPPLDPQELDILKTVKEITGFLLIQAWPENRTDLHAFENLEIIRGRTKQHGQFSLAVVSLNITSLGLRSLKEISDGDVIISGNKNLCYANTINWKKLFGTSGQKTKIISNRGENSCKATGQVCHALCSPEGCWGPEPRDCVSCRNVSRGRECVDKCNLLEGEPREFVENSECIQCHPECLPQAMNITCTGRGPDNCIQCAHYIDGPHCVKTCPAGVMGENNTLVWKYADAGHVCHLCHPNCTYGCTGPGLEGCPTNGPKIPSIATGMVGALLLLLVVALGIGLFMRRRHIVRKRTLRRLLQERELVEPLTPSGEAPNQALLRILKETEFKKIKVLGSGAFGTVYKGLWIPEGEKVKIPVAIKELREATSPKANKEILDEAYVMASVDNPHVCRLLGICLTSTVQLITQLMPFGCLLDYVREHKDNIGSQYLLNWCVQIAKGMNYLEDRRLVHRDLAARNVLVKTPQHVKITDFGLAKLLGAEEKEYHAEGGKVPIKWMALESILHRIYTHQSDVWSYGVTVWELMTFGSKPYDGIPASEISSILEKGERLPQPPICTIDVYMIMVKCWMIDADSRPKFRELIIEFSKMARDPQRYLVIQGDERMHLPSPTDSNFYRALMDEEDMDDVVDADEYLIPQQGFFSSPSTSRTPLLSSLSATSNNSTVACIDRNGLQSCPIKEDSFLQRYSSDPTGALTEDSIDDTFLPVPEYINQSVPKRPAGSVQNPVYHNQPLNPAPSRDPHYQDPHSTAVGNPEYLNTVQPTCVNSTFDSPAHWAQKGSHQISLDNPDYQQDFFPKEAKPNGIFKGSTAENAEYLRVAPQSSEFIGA

For the compound `O=C(CCBr)Nc1ccc2ncnc(Nc3ccc(F)c(Cl)c3)c2c1`, in the data set on A-431, the IC50 – broadly, the point on the concentration scale where inhibition reaches its midpoint – was 3 µM. Besides, the inhibition (usually the share of the control response that was lost under treatment) in [1] came to 100%. In addition, the result in data set [2] was Active.
The compound `Nc1ccc2ncnc(Nc3ccc(F)c(Cl)c3)c2c1` gave an IC50 in the data set on A-431 of 25 µM. This compound showed an inhibition in data set [1] of 95%.
In the data set with A-431, `O=C(CCI)Nc1ccc2ncnc(Nc3ccc(F)c(Cl)c3)c2c1` registered an IC50 of 2 µM. Also, the inhibition in data set [1] was found to be 100%. The result in data set [2] was Active.
Regarding `O=C(CC[125I])Nc1ccc2ncnc(Nc3ccc(F)c(Cl)c3)c2c1`, the logD – broadly, the decadic logarithm of the distribution of all forms, ionised or not, between an organic phase and buffer at a given pH – in data set [3] stood at 2.25. In addition, the Activity in the data set on Serum was 6%. Also, the Drug uptake is listed as 6.1 %ID in the data set with Liver [4]; 2.3 %ID with Liver [5]; 35.2 %ID in the data set on Stomach [6]; 3.9 %ID in the data set on Stomach [7]; 5.7 %ID with Thyroid gland [8]; 13.2 %ID in the data set with Thyroid gland [9].
